According to ChEMBL document CHEMBL1141409, “Structures, biogenesis, and biological activities of pyrano[4,3-c]isochromen-4-one derivatives from the Fungus Phellinus igniarius” (J Nat Prod, 2007):

Assays:
[1] = Cytotoxicity against human Bel7402 cells; type: cell-based; details: Bel-7402
Liver microsomes = assay: Antioxidant activity assessed as inhibition of rat liver microsomal lipid peroxidation; type: functional, Microsome
[2] = Cytotoxicity against human […] cells; type: cell-based
A549 = assay: Cytotoxicity against human A549 cells; type: cell-based
HCT-8 = assay: Cytotoxicity against human HCT8 cells; type: cell-based
[3] = target: T1, Tyrosine-protein phosphatase non-receptor type 1 (Homo sapiens, UniProt P18031); assay: Inhibition of human PTP1B
T1 sequence (P18031 whole entry): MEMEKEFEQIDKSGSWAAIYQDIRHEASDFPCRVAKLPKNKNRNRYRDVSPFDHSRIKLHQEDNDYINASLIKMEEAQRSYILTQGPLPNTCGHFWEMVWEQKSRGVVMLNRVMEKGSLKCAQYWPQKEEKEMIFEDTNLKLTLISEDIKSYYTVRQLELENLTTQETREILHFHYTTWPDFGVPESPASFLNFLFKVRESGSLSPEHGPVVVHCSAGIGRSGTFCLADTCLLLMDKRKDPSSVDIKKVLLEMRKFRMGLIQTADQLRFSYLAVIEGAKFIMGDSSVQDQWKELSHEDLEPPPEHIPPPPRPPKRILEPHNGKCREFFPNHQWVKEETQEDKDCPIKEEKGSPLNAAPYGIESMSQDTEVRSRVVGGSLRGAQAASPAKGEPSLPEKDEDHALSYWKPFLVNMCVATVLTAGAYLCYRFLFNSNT
Summary of the method: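 Recombinant GST-tagged human PTP1B, purified from bacterial pellets on a GST bead column. Substrate 3 mM p-NPP in HEPES buffer, pH 7.0. Compounds dissolved in DMSO, 10% DMSO final in all reactions. First screened at 10 µM for 10 min at 30 °C. Reaction started by adding enzyme and stopped with 1 M NaOH. End-point p-nitrophenol absorbance at 405 nm.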

| SMILES | IC50 (Liver microsomes) [µM] | IC50 [3] [µM] | IC50 [1] | IC50 [2] | IC50 (A549) | IC50 (HCT-8) |
| --- | --- | --- | --- | --- | --- | --- |
| CC1=CC(=O)[C@H](c2c(O)cc(/C=C/c3ccc(O)c(O)c3)oc2=O)[C@@H](c2ccc(O)c(O)c2)O1 [DAVALLIALACTONE] | 8.2 |  | > 10 µg/mL | > 10 µg/mL | > 10 µg/mL | > 10 µg/mL |
| O=c1oc2cc(-c3c(-c4ccc(O)c(O)c4)oc4cc(/C=C/c5ccc(O)c(O)c5)oc(=O)c34)oc(=O)c2c2cc(O)c(O)cc12 [PHELLIGRIDIN H] | 4.8 |  | > 10 µg/mL | > 10 µg/mL | > 10 µg/mL | > 10 µg/mL |
| CC[C@@]1(O)C(=O)OCc2c1cc1n(c2=O)Cc2cc3c(CN(C)C)c(O)ccc3nc2-1 [TOPOTECAN] |  |  | 1.4 µM | 1.2 µM | 3.1 µM | 1.6 µM |

Continued, in another order:

| IC50 (Liver microsomes) [µM] | IC50 [3] [µM] | SMILES | IC50 [1] | IC50 [2] | IC50 (A549) | IC50 (HCT-8) |
| --- | --- | --- | --- | --- | --- | --- |
| 3.7 | 3 | O=c1oc(/C=C/c2ccc(O)c(O)c2)cc(O)c1-c1cc(O)c(O)cc1/C=C/c1cc2oc(=O)c3cc(O)c(O)cc3c2c(=O)o1 [PHELLIGRIDIN I] | > 10 µg/mL | > 10 µg/mL | > 10 µg/mL | > 10 µg/mL |
| 6.5 | > 10 | O=C(O)c1cc2oc(=O)c3cc(O)c(O)cc3c2c(=O)o1 [PHELLIGRIDIN J] | 9.2 µM | 7.2 µM | 4.2 µM | 8.4 µM |
